Reference: the RNAGym collection of RNA variant scans (doi:10.1002/anie.201605470)

B1: Osa-1-4 twister ribozyme (parent)
chain: CCGCCUAACACUGCCAAUGCCGGUCCCAAGCCCGGAUAAAAGUGGAGGGGGCGG

Variants of: B1
Test: self-cleavage, relative activity (ratio to wild type); higher = more cleavage; co-transcriptional
Summary of the method: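 The 48 positions downstream of the cleavage site in a 54-nucleotide Oryza sativa twister ribozyme template were synthesised at 97 % wild-type base and 1 % of each other base. The template was transcribed in vitro at 37 °C for 2 h, with self-cleavage allowed during transcription. Reads with or without upstream sequence after deep sequencing marked cleavage status, and relative activity is fraction cleaved normalised to wild type.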
A46U G50C showed a self-cleavage of 0.07.
For G47U U37C, the self-cleavage was 0.37.
Variant G47U U37A has a self-cleavage of 0.23.
For G47U U37G, the self-cleavage was 0.51.
Work on A46U C33A yielded a self-cleavage of 0.05.
With A46U C33U the self-cleavage was 0.06.
A46U C33G gave a self-cleavage of 0.03.
A46U G45C gave a self-cleavage of 0.04.
In the case of A46U G45A, the self-cleavage is reported as 0.08.
Work on A46U G45U yielded a self-cleavage of 0.03.
Work on A46U C52A yielded a self-cleavage of 0.1.
A46U C52U showed a self-cleavage of 0.09.
Work on A46U C52G yielded a self-cleavage of 0.12.
With G47C G49C the self-cleavage was 0.06.
Variant G47C G49U has a self-cleavage of 0.03.
In the case of G47C G49A, the self-cleavage is reported as 0.05.
A46U G44A showed a self-cleavage of 0.07.
In the case of A46U G44C, the self-cleavage is reported as 0.06.
A46U G44U showed a self-cleavage of 0.07.
With G48A the self-cleavage was 0.14.
G48U showed a self-cleavage of 0.1.
Variant G48C has a self-cleavage of 0.12.
In the case of A46U C14U, the self-cleavage is reported as 0.06.
Variant A46U C14A has a self-cleavage of 0.03.
In the case of A46U C14G, the self-cleavage is reported as 0.03.
Variant A46U G53A has a self-cleavage of 0.1.
A46U G53C showed a self-cleavage of 0.05.
Variant A46U G53U has a self-cleavage of 0.09.
With G47A G48U the self-cleavage was 0.04.
G47A G48C showed a self-cleavage of 0.04.
G47A G48A showed a self-cleavage of 0.08.
In the case of A46U U18G, the self-cleavage is reported as 0.09.
In the case of A46U U18A, the self-cleavage is reported as 0.05.
For A46U U18C, the self-cleavage was 0.08.
Work on A46U G13U yielded a self-cleavage of 0.01.
A46U G13C gave a self-cleavage of 0.02.
Variant A46U G13A has a self-cleavage of 0.03.
In the case of G47U U43A, the self-cleavage is reported as 0.1.
G47U U43C gave a self-cleavage of 0.08.
Variant G47U U43G has a self-cleavage of 0.07.
With A46U A8G the self-cleavage was 0.08.
Work on A46U A8U yielded a self-cleavage of 0.07.
In the case of A46U A8C, the self-cleavage is reported as 0.03.
With G48C G54C the self-cleavage was 0.1.
With G48C G54U the self-cleavage was 0.2.
Work on G48C G54A yielded a self-cleavage of 0.11.
Work on G48U G53U yielded a self-cleavage of 0.08.
Work on G48U G53C yielded a self-cleavage of 0.06.
G48U G53A showed a self-cleavage of 0.1.
With G47U G49C the self-cleavage was 0.04.
In the case of G47U G49A, the self-cleavage is reported as 0.05.
For G47U G49U, the self-cleavage was 0.05.
Work on G49A G50U yielded a self-cleavage of 0.23.
Work on G49A G50A yielded a self-cleavage of 0.27.
G49A G50C showed a self-cleavage of 0.22.
Variant G48C U24G has a self-cleavage of 0.01.
With G48C U24C the self-cleavage was 0.04.
With G48C U24A the self-cleavage was 0.04.
A46U C31A gave a self-cleavage of 0.02.
With A46U C31U the self-cleavage was 0.04.
Variant A46U C31G has a self-cleavage of 0.04.
For A46U G19C, the self-cleavage was 0.03.
With A46U G19U the self-cleavage was 0.04.
With A46U G19A the self-cleavage was 0.06.
For G47C G54A, the self-cleavage was 0.14.
In the case of G47C G54U, the self-cleavage is reported as 0.24.
G47C G54C gave a self-cleavage of 0.13.
G47C U37C gave a self-cleavage of 0.15.
Work on G47C U37A yielded a self-cleavage of 0.09.
G47C U37G gave a self-cleavage of 0.21.
G47U G53U gave a self-cleavage of 0.1.
For G47U G53A, the self-cleavage was 0.18.
With G47U G53C the self-cleavage was 0.06.
For G47U G54A, the self-cleavage was 0.28.
With G47U G54U the self-cleavage was 0.46.
Variant G47U G54C has a self-cleavage of 0.32.
For A46U C20G, the self-cleavage was 0.05.
With A46U C20A the self-cleavage was 0.06.
Variant A46U C20U has a self-cleavage of 0.1.
G47U G50C gave a self-cleavage of 0.07.
Work on G47U G50U yielded a self-cleavage of 0.1.
In the case of G47U G50A, the self-cleavage is reported as 0.19.
For G48C G49A, the self-cleavage was 0.05.
G48C G49C showed a self-cleavage of 0.07.
With G48C G49U the self-cleavage was 0.04.
With G49A U12G the self-cleavage was 0.06.
G49A U12A showed a self-cleavage of 0.08.
G49A U12C gave a self-cleavage of 0.05.
Variant G48C G50C has a self-cleavage of 0.1.
Work on G48C G50A yielded a self-cleavage of 0.3.
G48C G50U showed a self-cleavage of 0.1.
For A46U A7C, the self-cleavage was 0.02.
In the case of A46U A7G, the self-cleavage is reported as 0.07.
A46U A7U showed a self-cleavage of 0.04.
In the case of G47A U24A, the self-cleavage is reported as 0.04.
With G47A U24G the self-cleavage was 0.02.
G47A U24C gave a self-cleavage of 0.04.
Variant A46U C26G has a self-cleavage of 0.03.
A46U C26U showed a self-cleavage of 0.06.
With A46U C26A the self-cleavage was 0.02.
In the case of G47C G53A, the self-cleavage is reported as 0.1.
In the case of G47C G53U, the self-cleavage is reported as 0.08.
With G47C G53C the self-cleavage was 0.06.
G48A U24C gave a self-cleavage of 0.04.
For G48A U24G, the self-cleavage was 0.01.
G48A U24A showed a self-cleavage of 0.05.
In the case of A46U C11G, the self-cleavage is reported as 0.05.
Variant A46U C11A has a self-cleavage of 0.06.
A46U C11U gave a self-cleavage of 0.08.
Variant A46U G54A has a self-cleavage of 0.08.
Variant A46U G54C has a self-cleavage of 0.08.
A46U G54U gave a self-cleavage of 0.17.
For G48U U43A, the self-cleavage was 0.05.
With G48U U43C the self-cleavage was 0.05.
With G48U U43G the self-cleavage was 0.04.
With G49A the self-cleavage was 0.26.
G49A G53C showed a self-cleavage of 0.05.
Variant G49A G53A has a self-cleavage of 0.11.
With G49A G53U the self-cleavage was 0.09.
G47C U43C gave a self-cleavage of 0.08.
Work on G47C U43A yielded a self-cleavage of 0.1.
Work on G47C U43G yielded a self-cleavage of 0.07.
In the case of G47U U18A, the self-cleavage is reported as 0.28.
With G47U U18G the self-cleavage was 0.57.
Work on G47U U18C yielded a self-cleavage of 0.24.
Work on G48U G50C yielded a self-cleavage of 0.07.
Work on G48U G50U yielded a self-cleavage of 0.07.
G48U G50A showed a self-cleavage of 0.21.
G47A G54C gave a self-cleavage of 0.15.
With G47A G54A the self-cleavage was 0.18.
Variant G47A G54U has a self-cleavage of 0.34.
G47A G53U showed a self-cleavage of 0.08.
For G47A G53A, the self-cleavage was 0.13.
G47A G53C gave a self-cleavage of 0.06.
For G47C U24G, the self-cleavage was 0.01.
Variant G47C U24C has a self-cleavage of 0.04.
In the case of G47C U24A, the self-cleavage is reported as 0.03.
A46U G23C gave a self-cleavage of 0.02.
A46U G23A gave a self-cleavage of 0.06.
A46U G23U showed a self-cleavage of 0.03.
Variant A46U G35U has a self-cleavage of 0.09.
In the case of A46U G35A, the self-cleavage is reported as 0.07.
In the case of A46U G35C, the self-cleavage is reported as 0.05.
G47C G50C showed a self-cleavage of 0.08.
Variant G47C G50U has a self-cleavage of 0.07.
G47C G50A showed a self-cleavage of 0.13.
Variant G48U G49A has a self-cleavage of 0.04.
For G48U G49C, the self-cleavage was 0.03.
For G48U G49U, the self-cleavage was 0.05.
Work on A46U U24C yielded a self-cleavage of 0.05.
Work on A46U U24A yielded a self-cleavage of 0.04.
A46U U24G gave a self-cleavage of 0.01.
G48C U37A showed a self-cleavage of 0.08.
In the case of G48C U37G, the self-cleavage is reported as 0.16.
With G48C U37C the self-cleavage was 0.1.
In the case of G48A G49U, the self-cleavage is reported as 0.04.
For G48A G49A, the self-cleavage was 0.05.
G48A G49C showed a self-cleavage of 0.03.
In the case of A46G U37G, the self-cleavage is reported as 0.09.
Work on A46G U37C yielded a self-cleavage of 0.08.
With A46G U37A the self-cleavage was 0.05.
Work on A46U C32A yielded a self-cleavage of 0.03.
A46U C32U showed a self-cleavage of 0.05.
For A46U C32G, the self-cleavage was 0.05.
G47U G48U showed a self-cleavage of 0.05.
With G47U G48A the self-cleavage was 0.04.
Work on G47U G48C yielded a self-cleavage of 0.05.
